Measured values taken from ChEMBL document CHEMBL4513216, “Probing the Open Global Health Chemical Diversity Library for Multistage-Active Starting Points for Next-Generation Antimalarials” (ACS Infect Dis, 2020).

Assay: Toxicity liver stage against HepG2, at 10uM
Format: cell-based
Parameters: test concentration 10 uM, cell line HepG2-A16-CD81EGFP
Settings: human, HepG2-A16-CD81EGFP cells; read-out: INHIBITION
Outline: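 Uninfected HepG2-A16-CD81EGFP cells, 3 × 10^3 per well, 1536-well, plated on prespotted compound at 10 μM final, parasite-free screening media added to match infected plates; puromycin 10 μM positive, DMSO 0.5% negative; run in parallel with 48 h PbLuc assay at 37 °C, 5% CO2; viability by CellTiter-Glo luminescence, normalized to controls.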

Structure (SMILES)	cytotoxicity at 10 µM
COC(=O)N1CC[C@@]2(O)CCCC[C@H]2[C@@H]1c1ccc2c(c1)OCO2	2.91%
Cc1ccc(S(=O)(=O)c2ncccc2CN2CCCC2)cc1	-49.4%
Cc1noc(C)c1S(=O)(=O)NCC(O)c1ccc2c(c1)CCO2 (stereo not drawn)	0.407%
COc1ccc(C(=O)N2CCO[C@H]3[C@H](OCC4CC4)CC[C@@H]32)cc1F	18.2%
CN(C)CCNC(=O)c1nc2c(o1)CN(c1ncccn1)C2	-0.603%
Cc1noc(C)c1CN1CC2(CCN(C(=O)c3cccn3C)C2)CC1=O (stereo not drawn)	6.53%
CCc1ccc(C(=O)N2CC(C(=O)NC(C)C)C3(CCOCC3)C2)cc1 (stereo not drawn)	3.65%
CCOC(=O)C1CCN(C(=O)c2cc(F)ccc2-n2cnnn2)CC1	-0.121%
CCN1CCCC(O)(CN(C)Cc2c(C)nn(C)c2C)C1 (stereo not drawn)	4.95%
Cc1noc(-c2cnc(NCC3CCCO3)nc2-c2ccco2)c1C (stereo not drawn)	7.74%
COCC(=O)N1CCCC(c2nc(N(C)C)ncc2-c2ccccc2)C1 (stereo not drawn)	6.1%
Cc1nccn1CC1CCCN(S(=O)(=O)c2cnn(C)c2)C1 (stereo not drawn)	8.58%
CC(=O)N1CCc2nnc(C3CCCCN3CC3CCCCC3)n2CC1 (stereo not drawn)	10.2%
Cc1nccc(N2CCCC(C)(C(=O)NC3CCCC3)C2)n1 (stereo not drawn)	-18.6%
CN1CCN(C(=O)C2CCCN(c3cccnn3)C2)CC1 (stereo not drawn)	-10.8%
Cc1cccc(CN2CCC(C3Nc4ccccc4S(=O)(=O)N3)CC2)n1 (stereo not drawn)	-18.9%
CC(C)N1CCC(c2nccnc2Nc2ncccn2)CC1	-23.7%
CNC(=O)C1(c2cnccn2)CCCN1C(=O)c1ccccn1 (stereo not drawn)	10.1%
Cn1ccc(C(=O)N2CCC(Cc3cccc4ncccc34)CC2)n1	-3.17%
CC(=O)N1Cc2ccccc2CC2(CCCCN2C)C1 (stereo not drawn)	3.87%
O=C(Nc1c(N2CCCC2)cccc1N1CCCC1)c1cnsn1	-43%

Structure (SMILES)	cytotoxicity at 10 µM
CC(O)CCN(C)C(=O)Nc1cc(F)cc(Br)c1 (stereo not drawn)	4.12%
O=C(Nc1cc(C(F)(F)F)c[nH]c1=O)C1CCCNC1 (stereo not drawn)	5.15%
CCN(Cc1nccn1C)C1CCN(c2ccccc2)C1=O (stereo not drawn)	4.19%
Cc1nnc(NC(=O)NCc2ccc(C)n2C)s1	-2.08%
CC(C)c1nccn1CC1CCCN1Cc1nc2ccccc2n1C (stereo not drawn)	-43.9%
CCc1c(NCc2cccnc2)cnn1CC(C)C	-0.625%
CCC(CNC(=O)Cn1ccnc1)Oc1cccc(F)c1 (stereo not drawn)	-45.8%
Cc1cc(C)c(CNC(=O)NCCc2cccnc2)c(=O)[nH]1	-53.3%
Cn1cccc(NC(=O)NCc2cccc(CO)c2)c1=O	-55.5%
Cc1cc(C)n(CC(C)CNC(=O)NCc2c(C)cc(C)[nH]c2=O)n1 (stereo not drawn)	-7.86%
C=C(C)CN1CCC(NC(=O)Nc2ccc(F)c(C(N)=O)c2)CC1	-6.08%
COCCN1CCC(CNC(=O)Nc2ccc(-c3ccccc3)cc2)C1 (stereo not drawn)	-15.2%
Cc1occc1C(=O)NCC(=O)NCCOc1ccc2c(c1)CCC2	-2.83%
Cc1cnn(CC2CCCN2Cc2cc(=O)n3cc(C)ccc3n2)c1 (stereo not drawn)	-10.9%
COc1ccc(N)c(N2CCN(C(C)=O)CC2)n1	-6.22%
Cc1cc(NC(=O)CN(C)CC2CCCN2c2cccnn2)n(C)n1 (stereo not drawn)	7.85%
Clc1ccc2oc(C3CCN(Cc4nc(C5CC5)no4)CC3)nc2c1	-5.15%
Cc1ccc(CN(C)C(=O)CN2CCCC2Cn2cncn2)cc1 (stereo not drawn)	7.84%
CN(C)C(=O)C1CCCN1CCCNC(=O)c1ccccc1Cl (stereo not drawn)	-8.27%
Cn1cnnc1-c1ccnc(NCc2ccc3c(c2)OCCO3)c1	-11%
CNC(=O)Cc1ccccc1NC(=O)C1CCCC1	31.1%

Structure (SMILES)	cytotoxicity at 10 µM
Cc1c(C(=O)NC2(C#N)CCSC2)nnn1-c1ccccc1Cl (stereo not drawn)	-5.34%
COCCOc1ncccc1C(=O)Nc1c(C)cnn1CC1CC1	3.36%
O=C(Nc1ccc(-n2cccn2)cc1)N1CCC(O)C1 (stereo not drawn)	19.9%
CCC(C)Oc1cc(C(=O)Nc2nnc(C(C)C)[nH]2)ccn1 (stereo not drawn)	-11.2%
CSc1ccsc1C(=O)NS(=O)(=O)c1ccc(F)cc1	-3.91%
COC(=O)C1CCN(C(=O)Nc2cc(-n3cccc3)ccc2F)CC1	5.44%
CCc1nc(CCNc2ccc(S(N)(=O)=O)cc2C#N)cs1	-54.6%
Cc1nc(-c2ccc(Cl)s2)sc1C(=O)O	7.51%
N#Cc1ccc(N2CCCN(CC(=O)N3CCOCC3)CC2)cc1	6.62%
COCCN1CCC(CNC(=O)C2(C#N)CCCC2)CC1	6.93%
COC1CCC(N(C)c2ccnc(N(C)C)n2)CC1 (stereo not drawn)	-13.6%
CN(C1CCCC1)C(C)(C)C(=O)NCCS(C)(=O)=O	-49.7%
CCN(CC(=O)NC(C)C)S(=O)(=O)N1CCC(C)C1 (stereo not drawn)	-3.26%
COCC(NC(=O)c1cc[nH]n1)c1cccc(C(F)(F)F)c1 (stereo not drawn)	-10.7%
CNc1ncc(-c2ccnn2C2CCN(C(C)=O)CC2)cn1	0.581%
Cc1nn(C)c(C)c1CN(C)c1nc(C2CCCC2)nc2c1cnn2C	27.9%
Cn1ccnc1C1CCCN(C(=O)c2ccncc2F)C1 (stereo not drawn)	3.18%
Cc1nc(CC(=O)NCCN2CCC(c3ccccc3C)C2)cs1 (stereo not drawn)	-40%
COc1ccc(NC(=O)c2cccc(CN3CCCC3C)c2)cc1OC (stereo not drawn)	0.636%
CC(C)n1ccnc1C1CCN(Cc2ccc(C(F)(F)F)c(F)c2)CC1	-7.43%
Cc1ccncc1C(=O)N1C[C@H]2CN(CC3CCC3)C[C@@]2(C(=O)O)C1	-5.73%

Structure (SMILES)	cytotoxicity at 10 µM
CCCc1nc(N(C)CCc2noc(C(C)C)n2)c2cnn(C)c2n1	3.86%
Cc1nccn1CCC(=O)N1CCC2(CCC(=O)N(CC3CC3)C2)CC1	-8.46%
CSc1nc(O)c(Cc2ccccc2)c(=O)n1-c1ccccc1	-6.24%
COc1cc(Cl)cc(C(=O)N2CCC3(CCCNC3)C2)c1 (stereo not drawn)	-7%
N#Cc1nccnc1N1CCC(C(O)c2cccs2)CC1 (stereo not drawn)	-38%
C=C(C)COc1cccc(C(=O)N(C)C(C)c2ccncn2)c1 (stereo not drawn)	-50%
CCN(Cc1ccc(C(C)C)cc1)C(=O)c1csc(CN(C)C)n1	-3.84%
O=C(O)c1cccnc1CN1CCOc2ccccc2C1	7.66%
Cc1nn(C)c(C)c1CN(C(=O)c1cnc(O)cn1)C(C)C	2.62%
CCCc1nnc(N2CCC3(CC2)CN(C)C(=O)O3)o1	2.64%
Cc1nc(NCc2ccc(C)o2)cc(C2CCNCC2)n1	4.52%
CN1CC2(CCCN(Cc3cccc(Oc4ccccc4)c3)C2)OC1=O (stereo not drawn)	5.09%
COc1cc2c(cc1CNC(=O)C(C)n1ccnc1C(C)C)OCCO2 (stereo not drawn)	-1.3%
N#CCCn1nc(C(F)(F)F)c2c1CCCC2	-11.9%
Cc1cnn(CC2CCCCN2C(=O)c2ccc(NC3CC3)nc2)c1 (stereo not drawn)	-11.9%
COc1ccc(F)cc1C(=O)N1CCCC(n2nc(C)nc2C)C1 (stereo not drawn)	3.05%
COCCN1CCCN(C(=O)NC(C)Cn2cccn2)CC1 (stereo not drawn)	-9.39%
CCOC(=O)C1(Cc2ccccc2-c2ccccc2OC)CCNCC1	-1.47%
CC(=O)NCC(=O)N1CCn2cc(CN(C)Cc3ccco3)nc2C1	4.81%
Cc1ccc(N2CC[C@H](OCC3CC3)[C@@H]2Cc2cccnc2)nn1	1.13%
